Source: ChEMBL document CHEMBL1122051 (J Med Chem, 1982)

Experiments:
L5178Y [1] = assay: Inhibitory activity against murine tumor cells (L5178Y/R); format: functional, Mus musculus
Procedure, shortened: (§1)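 L5178Y murine leukemia cells, MTX-sensitive (S) and MTX-resistant (R), kept in log-phase growth at 37 °C in RPMI-1640 with 10% fetal calf serum and 1% penicillin-streptomycin. Doubling times were 11-12 h (S) and 15-18 h (R). Cells seeded at 4.0-6.0 × 10^4 cells/mL, duplicate wells, at least six concentrations, final DMSO <2%. Untreated and DMSO controls included; cells counted by Coulter counter.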

L5178Y [2] = assay: Inhibitory activity against murine tumor cells (L5178Y/S); format: functional, Mus musculus; procedure, shortened: as §1
L5178Y [3] = assay: Inhibitory action against murine tumor cells (L5178Y/S); format: functional, Mus musculus; procedure, shortened: as §1
L5178Y [4] = assay: Inhibitory action against murine tumor cells (L5178Y/R); format: functional, Mus musculus; procedure, shortened: as §1
[5] = Partition coefficient (logP); format: physicochemical; details: octanol/water
Procedure, shortened: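 Octanol/water partitioning. The protonated form was partitioned between octanol and 0.1 N HCl. The neutral form was partitioned between octanol and 0.1 N NaOH.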

| Structure (SMILES) | Log 1/C (L5178Y [1]) | Log 1/C (L5178Y [2]) | Log 1/C (L5178Y [3]) | Log 1/C (L5178Y [4]) | logP [5] |
| --- | --- | --- | --- | --- | --- |
| CCCCCCCOc1cccc(Cc2cnc(N)nc2N)c1 | 4.61 | 5.1 |  |  |  |
| Nc1ncc(Cc2ccc(OC(F)(F)F)cc2)c(N)n1 | 4.46 | 5.24 |  |  |  |
| COc1ccc(Cc2cnc(N)nc2N)cc1 | 3.52 | 5.1 |  |  |  |
| COCc1cccc(Cc2cnc(N)nc2N)c1 | 3.65 | 5.28 |  |  |  |
| Cc1ccc(Cc2cnc(N)nc2N)cc1 | 4.21 | 5.26 |  |  |  |
| COCCOc1c(OC)cc(Cc2cnc(N)nc2N)cc1OC [TETROXOPRIM] | 3.16 | 4.2 |  |  |  |
| COCCOc1ccc(Cc2cnc(N)nc2N)cc1 | 3.08 | 4.77 |  |  |  |
| CN(C)c1ccc(Cc2cnc(N)nc2N)cc1 | 4.02 | 4.95 |  |  |  |
| Nc1ncc(Cc2ccccc2)c(N)n1 | 3.88 | 5.24 |  |  |  |
| Nc1ncc(Cc2ccc(Cl)cc2)c(N)n1 | 4.56 | 5.37 |  |  |  |
| Nc1ncc(Cc2cccc(OCc3ccccc3)c2)c(N)n1 | 4.7 | 5.91 |  |  |  |
| CCCCOCc1cccc(Cc2cnc(N)nc2N)c1 | 3.93 | 5.74 |  |  |  |
| Nc1ncc(Cc2cccc(O)c2)c(N)n1 | 3.09 | 4.89 |  |  |  |
| Cc1cccc(Cc2cnc(N)nc2N)c1 | 4.15 | 5.5 |  |  |  |
| Nc1ncc(Cc2cccc(CO)c2)c(N)n1 | 2.98 | 4.97 |  |  |  |
| COc1ccc(Cc2cnc(N)nc2N)cc1C(F)(F)F | 4.39 | 5.85 |  |  |  |
| CCCCCCCCOc1cccc(Cc2cnc(N)nc2N)c1 | 4.92 | 5.12 |  |  |  |
| CCCCOc1ccc(Cc2cnc(N)nc2N)cc1 | 4.83 | 5.37 |  |  |  |
| COc1cc(Cc2cnc(N)nc2N)cc(OC)c1 | 3.83 | 5.47 |  |  |  |
| Nc1ncc(Cc2ccc(O)c(O)c2)c(N)n1 | 4.94 | 5.06 |  |  |  |
| COc1ccc(Cc2cnc(N)nc2N)cc1OC [DIAVERIDINE] | 3.54 | 5.41 |  |  |  |
| Nc1ccc(Cc2cnc(N)nc2N)cc1 | 3.58 | 4.65 |  |  |  |

| Structure (SMILES) | Log 1/C (L5178Y [1]) | Log 1/C (L5178Y [2]) | Log 1/C (L5178Y [3]) | Log 1/C (L5178Y [4]) | logP [5] |
| --- | --- | --- | --- | --- | --- |
| Nc1ncc(Cc2cccc(F)c2)c(N)n1 | 3.61 | 5.27 |  |  |  |
| COCCOc1ccc(Cc2cnc(N)nc2N)cc1OCCOC | 3.28 | 5.06 |  |  |  |
| CCCCCCCOc1ccc(Cc2cnc(N)nc2N)cc1 | 5.67 | 5.13 |  |  |  |
| Nc1ncc(Cc2cc(CO)cc(CO)c2)c(N)n1 | 2.49 | 3.79 |  |  |  |
| Nc1ncc(Cc2ccc([N+](=O)[O-])cc2)c(N)n1 | 3.67 | 5.18 |  |  |  |
| COCCOc1cccc(Cc2cnc(N)nc2N)c1 | 3.7 | 5.2 |  |  |  |
| Nc1ncc(Cc2ccc(Br)cc2)c(N)n1 | 3.98 | 5.38 |  |  |  |
| Nc1ncc(Cc2cccc(Br)c2)c(N)n1 | 4.12 | 5.52 |  |  |  |
| CS(=O)(=O)Oc1cccc(Cc2cnc(N)nc2N)c1 |  |  | 5.28 | 3.34 |  |
| Nc1ncc(Cc2cccc(C(F)(F)F)c2)c(N)n1 | 4.37 | 5.63 |  |  |  |
| CCCCOc1cccc(Cc2cnc(N)nc2N)c1 | 4.99 | 5.74 |  |  |  |
| CCCCCCOc1ccc(Cc2cnc(N)nc2N)cc1 | 5.48 | 5.47 |  |  |  |
| Nc1ncc(Cc2cccc(Cl)c2)c(N)n1 | 3.85 | 5.39 |  |  |  |
| Nc1ncc(Cc2ccc(F)cc2)c(N)n1 | 3.9 | 5.48 |  |  |  |
| CC(=O)Nc1ccc(Cc2cnc(N)nc2N)cc1 | 3.23 | 5.12 |  |  |  |
| CC1(C)N=C(N)N=C(N)N1c1ccc(CCCCc2ccc(S(=O)(=O)F)cc2Cl)c(Cl)c1 |  |  |  |  | 2.4 |
| NC(=O)COc1cccc(Cc2cnc(N)nc2N)c1 |  |  | 4.91 | 3.14 |  |
| CC(=O)Nc1ccc(Cc2cnc(N)nc2N)cc1[N+](=O)[O-] | 3.2 | 5.11 |  |  |  |
| COc1cccc(Cc2cnc(N)nc2N)c1 | 3.63 | 5.06 |  |  |  |
| CCCCCCOc1cccc(Cc2cnc(N)nc2N)c1 | 5.16 | 5.3 |  |  |  |
| Nc1ncc(Cc2cccc(I)c2)c(N)n1 | 4.36 | 5.86 |  |  |  |
